Assay outcomes as filed in PubChem BioAssay.
GSK3beta inhib: human GSK3beta kinase inhibitors, primary screen, biochemical, cell-free homogeneous, HTS; Glycogen synthase kinase-3 beta (Homo sapiens), P49841; GST-GSK3beta kinase, ADP-Glo luminescence, 60 min; hits give low values; activity score (negative = inhibition), % at 10 µM; 0.038% of 300,000 active;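 active = more than half of replicate wells score below -50%, meaning over 50% inhibition versus plate controls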;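 also: 0% = median DMSO wells and -100% = median GW8510 positive control wells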
Target sequence (P49841 whole entry, looked up): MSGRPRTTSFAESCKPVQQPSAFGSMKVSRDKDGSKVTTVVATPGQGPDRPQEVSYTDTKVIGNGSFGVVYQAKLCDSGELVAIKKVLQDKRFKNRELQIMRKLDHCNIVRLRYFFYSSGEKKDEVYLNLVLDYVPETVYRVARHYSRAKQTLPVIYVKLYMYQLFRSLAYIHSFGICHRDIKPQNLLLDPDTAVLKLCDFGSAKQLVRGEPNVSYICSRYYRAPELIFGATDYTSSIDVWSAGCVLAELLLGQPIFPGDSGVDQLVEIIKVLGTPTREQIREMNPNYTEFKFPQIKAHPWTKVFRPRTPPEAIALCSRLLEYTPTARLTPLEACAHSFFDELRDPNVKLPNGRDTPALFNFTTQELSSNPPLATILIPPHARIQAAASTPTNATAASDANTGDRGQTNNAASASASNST
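Assay system: GST-tagged human GSK3beta kinase, cell-free; Input: 1.6 ng GSK3beta; Medium: Tris/MgCl2 kinase buffer; Timing: 60 min enzyme reaction, room temperature; Signal: ADP-Glo luminescence quantifying ADP generated by kinase; Evaluation: score relative to plate controls; Benchmarks: DMSO neutral wells and GW8510 at 20 µM as positive.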
MEKK2wt PB1 HTS: modulators of MEK5 binding to wildtype MEKK2, primary screen, biochemical, multiplex bead flow cytometry, Alexa488-MEK5 | Mitogen-activated protein kinase kinase kinase 2 (Homo sapiens), Q9Y2U5 | Alexa488-MEK5 binding to MEKK2 WT; actives lie on both sides | binding response (% of control), % at 10 µM | 1.1% of 290,000 active | AID 1531, 2009; in the data active = binding response below about 67% or above about 130%
STK33 inh: inhibitors of purified STK33 kinase, primary screen, biochemical, ADP-Glo luminescence, homogeneous, cell-free | Serine/threonine-protein kinase 33 (Homo sapiens), Q9BYT3 | MBP phosphorylation | inhibition, % at 10 µM | 0.073% of 320,000 active;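 active = inhibition at or above 25%, using the most active replicate where run in duplicate; inactive = inhibition below 25%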
GSK3 alpha inh: blockers of GSK3A enzyme activity – biochemical, luminescence, cell-free homogeneous, HTS, primary screen | Glycogen synthase kinase-3 alpha (Homo sapiens), P49840 | GSK-3 alpha kinase, ADP-Glo luminescence, 60 min | inhibition, % at 10 µM | 0.1% of 320,000 active | AID 2650, 2010;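 active = more than half of replicates show inhibition above 20%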;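 also: GST-tagged GSK-3 alpha with peptide substrate and 25 µM ATP; 0% = DMSO neutral wells and 100% = GW8510 positive control wells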
MEKK2 mut-MEK5: MEK5 binding signal on mutant MEKK2 PB1, primary screen, biochemical, multiplex bead flow cytometry, Alexa488-MEK5; percent response, % at 10 µM; 0.35% of 290,000 active; Alexa488-MEK5 binding to MEKK2 mutant; in the data active = percent response above about 24%, passing the limit was not always enough
MEKK3 PB1 HTS: modulators of MEKK3-MEK5 PB1 binding, primary screen, biochemical, wildtype MEKK3, multiplex bead flow cytometry, Alexa488-MEK5; AID 1529, 2009; 1.4% of 290,000 active; Mitogen-activated protein kinase kinase kinase 3 (Homo sapiens), Q99759; bead-based flow cytometry, Alexa488-MEK5 binding to MEKK3; actives lie on both sides; 0 = blocked by unlabeled MEK5, 100 = vehicle; binding response (% of control), % at 10 µM;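 active = binding response more than 3 SD above or below the average of its plate-row segment, actives on both sides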;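 also: Alexa488 bead fluorescence after subtracting the streptavidin-only scavenger bead signal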
MEKK2wt confirm: modulators of MEK5 binding to wildtype MEKK2, confirmation, biochemical, single concentration, multiplex bead flow cytometry; shares compounds with MEKK3 PB1 HTS; Alexa488-MEK5 binding to MEKK2 WT; actives lie on both sides; binding response (% of control), % at 10 µM; 2.4% of 5,900 active; in the data active = binding response below about 16% or above about 210%; inactive = in between
MEKK2mut-MEK5: mutant MEKK2 PB1-MEK5 binding signal retest – biochemical, single concentration, multiplex bead flow cytometry, confirmation; shares compounds with MEKK3 PB1 HTS; Alexa488-MEK5 binding to MEKK2 mutant; percent response, % at 10 µM; 2% of 5,900 active; AID 1893, 2009; in the data active = percent response mostly above about 71%, no sharp cut-off; inactive = mostly below about 38%;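 also: higher means compound restores mutant binding toward wildtype level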
MEKK3 confirm: MEKK3 wild-type PB1 binding to MEK5, inhibitors, confirmation, biochemical, bead multiplex flow cytometry, single concentration, wildtype; shares compounds with MEKK3 PB1 HTS; Alexa488-MEK5 binding to MEKK3; hits give low values; binding response (% of control), % at 10 µM; 1.8% of 5,900 active; AID 1894, 2009;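 active = binding response below 72% of control, or above a set upper limit, though filed actives all read lower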;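 also: 100% = DMSO only wells and 0% = binding blocked by excess unlabeled MEK5; lower values mean stronger disruption of MEK5 binding to MEKK3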
Numbers without * were called inactive; . = no result shown; [ ] = dose if it differs, or a comment. In the library only some 2.1% were active in any assay of this set; here they are far more common.

SMILES	GSK3beta inhib	MEKK2wt PB1 HTS	STK33 inh	GSK3 alpha inh	MEKK2 mut-MEK5	MEKK3 PB1 HTS	MEKK2wt confirm	MEKK2mut-MEK5	MEKK3 confirm
O=C(CSc1cccc[n+]1[O-])N1CCCc2ccccc21	-1	25*[inhibitor]	0	-1	-18	70	99	-1	101
COc1cc2nc(N(CCCN(C)C)C(=O)c3ccc(C(=O)c4ccccc4)cc3)sc2cc1OC	-4	.	-2	0	.	.	.	.	.
O=C(Nc1ccc(Br)c(C(F)(F)F)c1)c1ccc(C(F)(F)F)cc1	3	139*	0	-3	10	119	141	18	103
O=[N+]([O-])c1ccc(CSc2nnc(SCc3ccccc3)s2)cc1	2	91	0	-2	-2	60*[inhibitor]	100	0	108
Cc1cccc(-c2cc3nc(C)cc(NCCCN(C)C)n3n2)c1	1	99	1	0	-1	87	.	.	.
Cc1cc(C)c2c(n1)SCC(=O)N2CC(=O)Nc1cc(F)ccc1F	1	98	-1	2	4	101	.	.	.
CN(C)c1ccc(-c2nnc(-c3ccccc3F)o2)cc1	-1	104	-1	-4	26*	104	96	-5	99
COc1ccc(S(=O)(=O)N2CCCCCC2)cc1NC(=O)Cc1cc(OC)c(OC)c(OC)c1	1	102	-3	-1	1	102	.	.	.
CC1(C)CC2(CCO1)C(Nc1ccccc1)=NC(=S)N2CC(N)=O (stereo not given)	3	102	-1	-1	9	104	.	.	.
CCn1nnc2cc(C(=O)OCC(=O)N(C)Cc3cccc(F)c3)ccc21	.	.	-1	-4	.	.	.	.	.
CN1CCc2c(sc(NC(=O)c3ccc4ccccc4c3)c2C(N)=O)C1	-2	135*	11	1	19	106	151	23	108
Cc1cccc(C(=O)N2CCc3cc(-c4nc(NC(=O)CN5CCCC5)sc4C)ccc32)c1	-1	106	0	-2	3	102	.	.	.
CC1CN(C(=O)Cn2cc(SCC(=O)N3CCOCC3)c3ccccc32)CC(C)O1 (stereo not given)	0	-2.0*[inhibitor]	0	-6	-15	1.0*[inhibitor]	109	5	110
COc1cc2sc3cc(NCCCN4CCOCC4)ccc3c(=O)c2cc1OC	.	.	15	4	.	.	.	.	.
CC(NC(=O)Cc1ccc(S(=O)(=O)N2CCOCC2)s1)c1ccc(Cl)cc1Cl (stereo not given)	0	106	-1	-2	2	101	.	.	.
COc1ccc(CNC(=O)/C(C#N)=C2\N=C(NC(=O)c3cccs3)c3ccccc32)cc1	0	93	0	-2	0	74*[inhibitor]	100	3	108
COc1nc(Oc2ccc(=O)[nH]n2)nc(N2CCOCC2)n1	18	98	-1	1	5	102	.	.	.
COc1ccc(CNCC(O)(c2ccccc2)c2ccc(F)cc2)cc1OC (stereo not given)	0	111	-2	0	9	105	.	.	.
O=C(O)c1cccnc1SC1CC(=O)N(c2ccccc2)C1=O (stereo not given)	-1	117	0	-1	33	128*	95	-7	96
CC(=O)NS(=O)(=O)c1ccc(NC(=O)/C=C/c2cn(-c3ccccc3)nc2-c2ccccc2)cc1	8	91	0	-1	-6	96	.	.	.
Cc1ccc(C2N(C)c3ccccc3-c3nc4ccccc4n32)o1 (stereo not given)	-1	95	-3	.	2	99	.	.	.
CN(CC(=O)NCc1ccncc1)S(=O)(=O)c1ccc2ccccc2c1	0	111	-2	-1	0	129*	104	4	101
COc1ccc(C(OCC(O)CNC(C)c2ccccc2)c2ccc(OC)cc2)cc1 (stereo not given)	.	130	0	-2	8	105	.	.	.
COc1cccc(-c2nc(CS(=O)(=O)CC(=O)N3CCc4ccccc4C3)c(C)o2)c1	-2	-3.0*[inhibitor]	-1	1	-19	1.0*[inhibitor]	101	1	103
S=C(NC1CCCCC1)N1CCN(Cc2ccccc2Cl)CC1	1	103	1	-1	6	103	.	.	.
SMILES	GSK3beta inhib	MEKK2wt PB1 HTS	STK33 inh	GSK3 alpha inh	MEKK2 mut-MEK5	MEKK3 PB1 HTS	MEKK2wt confirm	MEKK2mut-MEK5	MEKK3 confirm
CS(=O)(=O)Nc1ccc(C2=NN(S(C)(=O)=O)C(c3ccccc3)C2)cc1 (stereo not given)	0	85	9	8	0	97	.	.	.
CC(=O)c1c(C)[nH]c(C(=O)Nc2ccccn2)c1C	-1	97	1	1	-6	95	.	.	.
Cc1cccc(N2C(=O)C(Oc3ccc(Cl)cc3Cl)C2C(=O)O)c1C (stereo not given)	7	108	-3	-5	1	139*	108	10	104
COc1cc2nc(N3CCN(c4cc(C)ccc4C)CC3)nc(N)c2cc1OC	-1	186*	0	-1	42*	106	226*	75*	113
COc1cc(CNC(C)c2ccccc2)cc(Br)c1OCc1ccc(F)cc1 (stereo not given)	2	223*	1	-1	23	109	186	50	113
CC(=O)c1ccc(NC(=O)COC(=O)c2ccc(F)cc2F)cc1	-4	100	0	-1	-1	102	.	.	.
CCCCCc1cc(=O)oc2c(C(CCN3CCCC3)c3ccc(N(C)C)cc3)c(OC)cc(OC)c12 (stereo not given)	-7	151*	0	2	42*	118	184	83*	108
Cc1cc2cc(CNS(=O)(=O)c3ccccc3)ccc2n1C	1	39*[inhibitor]	1	1	-20	61	50	-14	73
Cc1nn2c(N)csc2nc1=O	2	69*[inhibitor]	-1	-1	-6	62*[inhibitor]	59	-24	51*
